Results on one molecule are retold here after ChEMBL document CHEMBL1828498, “Identification and characterization of a novel integrin-linked kinase inhibitor” (J Med Chem, 2011).

Activity calls are given as the source filed them. No cut-off for these calls is given here.

In data set [1] the test system is Mus musculus. Description: Decrease in phosphorylation of YB-1 in human PC3 cells xenografted nude mouse tumor lysate at 25 mg/kg, po administered for 35 days by Western blot analysis. It counts as functional, organism-based. To be noted: Neoplasm, PC-3. More on the design: dose 25 mg/kg. The gist of the method:
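Male NCr athymic nude mice, 5–7 weeks, with s.c. PC-3 xenografts (0.5 × 10^6 cells in 50% Matrigel), dosed by oral gavage once daily for 35 days. Vehicle 0.5% methylcellulose, 0.1% Tween 80 in water, 10 μL/g. Tumors snap-frozen at sacrifice; three tumors per group immunoblotted.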
A general note: Xenograft models place foreign cells or tissue in a host animal.

Data set [2] deals with Cyclin-dependent kinase 5/CDK5 activator 1 (Homo sapiens) (UniProt Q00535+Q15078). Description: Inhibition of CDK5/p25 at 5 uM assessed as remaining activity. It counts as protein-complex assay. The gist of the method: (§1)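 Panel of 20 recombinant kinases, profiled by a commercial vendor.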
Cyclin-dependent kinase 5/CDK5 activator 1 (Homo sapiens), sequence (Q00535 whole entry): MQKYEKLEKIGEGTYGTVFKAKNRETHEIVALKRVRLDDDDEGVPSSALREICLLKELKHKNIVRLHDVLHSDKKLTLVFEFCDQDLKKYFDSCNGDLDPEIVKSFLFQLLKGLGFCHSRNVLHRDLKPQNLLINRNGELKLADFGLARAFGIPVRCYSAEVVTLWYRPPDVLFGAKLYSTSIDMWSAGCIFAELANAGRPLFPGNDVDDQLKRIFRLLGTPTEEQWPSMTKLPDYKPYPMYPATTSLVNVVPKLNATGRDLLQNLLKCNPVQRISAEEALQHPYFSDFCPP
Cyclin-dependent kinase 5/CDK5 activator 1 (Homo sapiens), sequence (Q15078 99-307 partner limits assumed): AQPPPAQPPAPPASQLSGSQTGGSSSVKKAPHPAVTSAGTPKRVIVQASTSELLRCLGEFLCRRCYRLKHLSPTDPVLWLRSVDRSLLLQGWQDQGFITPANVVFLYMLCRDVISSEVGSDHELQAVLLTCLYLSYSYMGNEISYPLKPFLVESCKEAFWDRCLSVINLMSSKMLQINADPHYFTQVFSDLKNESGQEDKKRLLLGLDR
Data set [3] relates to SK-BR-3. Briefly: Reduction in EGFR mRNA expression in human SKBR3 cells expressing constitutively active ILK after 24 hrs by RT-PCR analysis. It counts as functional, cell-based. The procedure, abridged: (§2)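 PC-3, PC-3/CA-ILK, SKBR3 and SKBR3/CA-ILK cells treated 24 h in 5% FBS medium; total RNA from 1 × 10^6 cells by Trizol, 1 μg reverse-transcribed, then PCR with gene-specific primers and β-actin reference.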

In data set [4] the test system is Mus musculus. Briefly: Toxicity in nude mouse assessed as weight loss at 25 mg/kg, po administered for 35 days. It counts as organism-based. Also noted: dose 25 mg/kg, route oral. To be noted: in vivo, 840 h. The procedure, abridged: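 Male NCr nude mice bearing s.c. PC-3 tumors, dosed once daily by oral gavage in 0.5% methylcellulose/0.1% Tween 80 vehicle, 10 μL/g, for 35 days; body weight recorded weekly.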

For data set [5], the target named is T1, Scaffold protein ILK (Homo sapiens) (UniProt Q13418).
T1 sequence (whole entry): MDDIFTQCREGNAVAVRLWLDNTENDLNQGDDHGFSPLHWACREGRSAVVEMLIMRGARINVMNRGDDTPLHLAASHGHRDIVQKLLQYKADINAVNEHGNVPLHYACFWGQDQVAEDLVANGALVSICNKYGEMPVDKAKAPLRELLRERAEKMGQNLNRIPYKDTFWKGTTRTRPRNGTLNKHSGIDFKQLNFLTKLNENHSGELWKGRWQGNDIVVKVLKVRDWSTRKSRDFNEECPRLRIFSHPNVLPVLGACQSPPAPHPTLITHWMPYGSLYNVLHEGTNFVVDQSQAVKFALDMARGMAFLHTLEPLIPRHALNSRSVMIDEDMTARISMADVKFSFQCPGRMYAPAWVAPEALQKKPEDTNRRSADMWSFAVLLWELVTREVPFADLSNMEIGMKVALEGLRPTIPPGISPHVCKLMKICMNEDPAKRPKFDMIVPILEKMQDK
Description: Inhibition of ILK in human MDA-MB-231 cells assessed as decrease in GSK3-beta phosphorylation by Western blot analysis. The class given is cell-based. The procedure, abridged:
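PC-3 and MDA-MB-231 cells exposed 24 h in 5% FBS medium across a concentration series. Phospho-GSK3β (Ser9) and phospho-MLC (Thr18/Ser19) detected by immunoblot: SDS lysis, primary 1:1000 at 4°C for 2 h, HRP secondary, ECL. Representative of three experiments.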
For orientation: A western blot detects proteins with antibodies after separation by electrophoresis.

Data set [6] addresses Ribosomal protein S6 kinase beta-1 (Homo sapiens) (UniProt P23443). Briefly: Inhibition of p70S6K in human PC3 cells assessed as decrease in phosphorylated p70S6K by Western blot analysis. To be noted: PC-3. The class given is cell-based. The gist of the method:
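PC-3 cells (parental, or stable GFP-CA-ILK clones selected with G418 250 μg/mL and GFP sorting) exposed 24 h in 5% FBS medium; SDS lysis, immunoblot at 1:1000 primary, ECL; representative of three experiments.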

The target of data set [7] is 3-phosphoinositide-dependent protein kinase 1 (Homo sapiens) (UniProt O15530). Briefly: Inhibition of PDK1 at 5 uM assessed as remaining activity.
3-phosphoinositide-dependent protein kinase 1 (Homo sapiens), sequence (O15530 whole entry, looked up): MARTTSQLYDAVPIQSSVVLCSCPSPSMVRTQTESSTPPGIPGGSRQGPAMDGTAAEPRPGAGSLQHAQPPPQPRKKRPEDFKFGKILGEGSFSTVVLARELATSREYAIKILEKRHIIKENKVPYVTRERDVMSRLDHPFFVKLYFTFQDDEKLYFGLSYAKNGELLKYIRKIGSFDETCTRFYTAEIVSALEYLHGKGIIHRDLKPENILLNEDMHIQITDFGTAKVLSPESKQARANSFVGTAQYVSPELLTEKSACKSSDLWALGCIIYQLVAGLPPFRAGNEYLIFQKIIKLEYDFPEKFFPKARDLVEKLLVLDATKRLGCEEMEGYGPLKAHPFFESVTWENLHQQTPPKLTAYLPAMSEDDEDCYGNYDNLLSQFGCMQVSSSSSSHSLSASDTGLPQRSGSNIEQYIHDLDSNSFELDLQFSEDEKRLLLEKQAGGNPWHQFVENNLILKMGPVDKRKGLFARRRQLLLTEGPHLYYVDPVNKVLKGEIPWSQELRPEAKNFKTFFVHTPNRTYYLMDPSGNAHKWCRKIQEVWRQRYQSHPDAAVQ
In data set [8] the test system is PC-3. Briefly: Induction of apoptosis in human PC3 cells assessed as late apoptotic cells at 3 uM by annexin V/PI staining (reference value: 9.8%). It counts as functional.
The test system of data set [9] is SK-BR-3. Briefly: Reduction in HER2 concentration in human SKBR3 cells after 24 hrs by Western blot analysis. The class given is functional, cell-based. The procedure, abridged:
(§3)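 PC-3 versus stable PC-3/CA-ILK, or SKBR3 versus transient SKBR3/CA-ILK (electroporation, used 48 h after), treated 24 h in 5% FBS medium; immunoblotting with ECL; representative of three experiments.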

Data set [10] addresses Glycogen synthase kinase-3 beta (Homo sapiens) (UniProt P49841). Description: Inhibition of GSK3-beta at 5 uM assessed as remaining activity. The gist of the method:
as §1

The subject of data set [11] is PC-3. Description: Reduction in YB-1 mRNA expression in human PC3 cells expressing constitutively active ILK after 24 hrs by RT-PCR analysis. It counts as functional, cell-based. The gist of the method: as §2
For data set [12], the target named is T1, Scaffold protein ILK (Homo sapiens). Briefly: Inhibition of ILK in human PC3 cells assessed as decrease in phosphorylated ERK1/2 concentration by Western blot analysis. The class given is cell-based. To be noted: PC-3. The gist of the method:
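PC-3 cells exposed to graded concentrations for 24 h in 5% FBS medium. Immunoblotting for phospho-Tyr397-FAK, ERK1/2, p38 and JNK. Lysis in 1% SDS buffer, primary antibody 1:1000 at 4°C for 2 h, ECL. Three independent experiments.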

The target of data set [13] is Ribosomal protein S6 kinase alpha-1 (Homo sapiens) (UniProt Q15418). Briefly: Inhibition of Rsk1 at 5 uM assessed as remaining activity.
Ribosomal protein S6 kinase alpha-1 (Homo sapiens), sequence (Q15418 whole entry): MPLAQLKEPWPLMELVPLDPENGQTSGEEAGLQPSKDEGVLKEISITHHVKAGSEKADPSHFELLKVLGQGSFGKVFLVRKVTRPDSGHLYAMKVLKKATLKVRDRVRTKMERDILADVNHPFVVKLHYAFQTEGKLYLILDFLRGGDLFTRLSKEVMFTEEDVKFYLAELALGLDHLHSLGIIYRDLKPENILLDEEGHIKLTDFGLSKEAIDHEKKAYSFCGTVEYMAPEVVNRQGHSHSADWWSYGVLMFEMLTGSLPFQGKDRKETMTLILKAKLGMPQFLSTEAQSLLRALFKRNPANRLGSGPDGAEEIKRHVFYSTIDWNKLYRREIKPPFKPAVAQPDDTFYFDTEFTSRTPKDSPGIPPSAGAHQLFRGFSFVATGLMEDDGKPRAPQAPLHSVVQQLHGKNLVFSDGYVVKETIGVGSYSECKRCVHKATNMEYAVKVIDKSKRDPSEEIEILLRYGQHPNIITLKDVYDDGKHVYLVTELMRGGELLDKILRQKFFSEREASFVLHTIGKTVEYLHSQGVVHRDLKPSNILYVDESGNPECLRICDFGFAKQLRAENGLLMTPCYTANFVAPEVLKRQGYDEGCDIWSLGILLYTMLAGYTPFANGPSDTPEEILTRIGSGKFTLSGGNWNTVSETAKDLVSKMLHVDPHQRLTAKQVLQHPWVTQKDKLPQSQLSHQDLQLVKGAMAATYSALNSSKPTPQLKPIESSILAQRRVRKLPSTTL
Data set [14] has as its target Rapamycin-insensitive companion of mTOR (Homo sapiens) (UniProt Q6R327). Description: Inhibition of mTORC2 in human PC3 cells assessed as SGK1 phosphorylation by Western blot analysis. The class given is cell-based. To be noted: PC-3. The gist of the method: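 Cells exposed 24 h in 5% FBS medium, final DMSO 0.1%; lysed in 1% SDS/10 mM EDTA/50 mM Tris pH 8.1, equal protein on SDS-PAGE, nitrocellulose, primary antibody 1:1000 at 4°C for 2 h, HRP secondary 1:5000, ECL detection; blots representative of three independent experiments.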

For data set [15], the target named is Cyclin-dependent kinase 1/cyclin B1 (Homo sapiens) (UniProt P06493+P14635). Briefly: Inhibition of CDK1/cyclin B at 5 uM assessed as remaining activity. The class given is protein-complex assay. The gist of the method:
as §1

Data set [16] concerns PC-3. Description: Reduction in EGFR concentration in human PC3 cells expressing constitutively active ILK after 24 hrs by Western blot analysis. It counts as functional, cell-based. The procedure, abridged:
as §3

In data set [17] the target is Tyrosine-protein kinase ABL1 (Homo sapiens) (UniProt P00519). Description: Inhibition of Abl kinase at 5 uM assessed as remaining activity. The gist of the method:
as §1

Data set [18] concerns Mus musculus. Briefly: Inhibition of phosphorylation of Ser-437-Akt in human PC3 cells xenografted nude mouse tumor lysate at 25 mg/kg, po administered for 35 days by Western blot analysis. It counts as functional, organism-based. More on the design: dose 25 mg/kg. To be noted: Neoplasm, PC-3. The gist of the method: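 Tumors harvested at terminal sacrifice after 35 days of daily oral dosing, snap-frozen and stored at -80°C; lysates immunoblotted, three representative tumors per group.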

Cyclin-dependent kinase 1/cyclin B1 (Homo sapiens), sequence (P06493 whole entry, looked up): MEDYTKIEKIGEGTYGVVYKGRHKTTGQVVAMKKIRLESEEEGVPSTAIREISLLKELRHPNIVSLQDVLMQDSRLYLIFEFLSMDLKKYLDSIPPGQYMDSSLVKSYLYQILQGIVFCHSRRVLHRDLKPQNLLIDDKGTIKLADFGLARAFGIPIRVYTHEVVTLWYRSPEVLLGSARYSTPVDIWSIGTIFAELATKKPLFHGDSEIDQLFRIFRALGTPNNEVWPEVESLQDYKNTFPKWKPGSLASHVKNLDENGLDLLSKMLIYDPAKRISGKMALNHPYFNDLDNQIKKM
Cyclin-dependent kinase 1/cyclin B1 (Homo sapiens), sequence (P14635 whole entry, looked up): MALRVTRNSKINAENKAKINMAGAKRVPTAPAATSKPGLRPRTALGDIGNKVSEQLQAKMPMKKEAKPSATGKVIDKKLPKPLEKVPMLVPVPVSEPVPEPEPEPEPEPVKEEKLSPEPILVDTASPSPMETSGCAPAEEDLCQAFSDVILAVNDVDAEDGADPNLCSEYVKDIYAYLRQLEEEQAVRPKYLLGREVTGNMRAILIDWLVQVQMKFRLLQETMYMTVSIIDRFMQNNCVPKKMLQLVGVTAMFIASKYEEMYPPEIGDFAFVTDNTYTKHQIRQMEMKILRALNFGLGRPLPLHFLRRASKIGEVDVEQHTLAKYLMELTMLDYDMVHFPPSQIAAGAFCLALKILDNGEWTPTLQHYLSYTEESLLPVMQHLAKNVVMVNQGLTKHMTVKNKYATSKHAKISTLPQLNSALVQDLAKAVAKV
Glycogen synthase kinase-3 beta (Homo sapiens), sequence (P49841 whole entry, looked up): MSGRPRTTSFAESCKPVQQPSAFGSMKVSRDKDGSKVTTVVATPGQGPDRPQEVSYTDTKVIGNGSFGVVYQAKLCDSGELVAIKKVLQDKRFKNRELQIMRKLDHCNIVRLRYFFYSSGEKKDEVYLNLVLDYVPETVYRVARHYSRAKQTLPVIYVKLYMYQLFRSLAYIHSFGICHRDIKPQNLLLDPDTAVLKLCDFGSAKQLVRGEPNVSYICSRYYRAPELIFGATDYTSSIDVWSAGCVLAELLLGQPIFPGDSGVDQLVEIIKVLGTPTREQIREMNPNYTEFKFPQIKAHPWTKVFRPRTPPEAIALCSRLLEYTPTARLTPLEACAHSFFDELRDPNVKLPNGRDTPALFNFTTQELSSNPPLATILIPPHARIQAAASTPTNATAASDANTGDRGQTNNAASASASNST
Tyrosine-protein kinase ABL1 (Homo sapiens), sequence (P00519 whole entry): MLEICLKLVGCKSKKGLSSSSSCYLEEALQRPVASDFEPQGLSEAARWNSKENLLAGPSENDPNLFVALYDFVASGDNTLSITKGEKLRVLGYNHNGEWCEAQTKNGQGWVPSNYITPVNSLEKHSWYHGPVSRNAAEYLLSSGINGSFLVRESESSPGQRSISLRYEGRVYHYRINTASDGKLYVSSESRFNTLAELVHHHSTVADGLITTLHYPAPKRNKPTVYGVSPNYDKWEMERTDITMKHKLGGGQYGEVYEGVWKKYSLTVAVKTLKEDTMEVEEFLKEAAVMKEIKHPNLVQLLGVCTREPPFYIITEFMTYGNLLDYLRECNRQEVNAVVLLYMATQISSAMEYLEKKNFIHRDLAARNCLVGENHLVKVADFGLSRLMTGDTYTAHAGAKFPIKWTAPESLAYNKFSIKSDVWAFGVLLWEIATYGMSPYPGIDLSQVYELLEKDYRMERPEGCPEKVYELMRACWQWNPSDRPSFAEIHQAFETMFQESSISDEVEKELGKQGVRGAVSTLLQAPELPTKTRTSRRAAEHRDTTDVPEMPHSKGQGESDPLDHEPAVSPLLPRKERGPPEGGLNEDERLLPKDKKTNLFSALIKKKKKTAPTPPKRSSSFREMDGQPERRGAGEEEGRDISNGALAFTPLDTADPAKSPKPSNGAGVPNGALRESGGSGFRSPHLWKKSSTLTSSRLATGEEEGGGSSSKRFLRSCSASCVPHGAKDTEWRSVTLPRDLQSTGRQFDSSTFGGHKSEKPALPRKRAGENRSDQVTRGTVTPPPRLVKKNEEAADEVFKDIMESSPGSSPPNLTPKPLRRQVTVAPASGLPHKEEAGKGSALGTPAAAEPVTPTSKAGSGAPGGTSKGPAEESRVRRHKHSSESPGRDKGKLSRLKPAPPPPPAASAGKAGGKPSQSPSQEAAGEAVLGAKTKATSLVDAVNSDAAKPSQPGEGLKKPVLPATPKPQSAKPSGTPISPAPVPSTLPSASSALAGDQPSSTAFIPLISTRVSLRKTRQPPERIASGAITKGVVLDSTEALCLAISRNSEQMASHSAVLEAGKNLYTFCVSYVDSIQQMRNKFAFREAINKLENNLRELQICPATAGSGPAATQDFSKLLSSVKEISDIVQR
Ribosomal protein S6 kinase beta-1 (Homo sapiens), sequence (P23443 whole entry, looked up): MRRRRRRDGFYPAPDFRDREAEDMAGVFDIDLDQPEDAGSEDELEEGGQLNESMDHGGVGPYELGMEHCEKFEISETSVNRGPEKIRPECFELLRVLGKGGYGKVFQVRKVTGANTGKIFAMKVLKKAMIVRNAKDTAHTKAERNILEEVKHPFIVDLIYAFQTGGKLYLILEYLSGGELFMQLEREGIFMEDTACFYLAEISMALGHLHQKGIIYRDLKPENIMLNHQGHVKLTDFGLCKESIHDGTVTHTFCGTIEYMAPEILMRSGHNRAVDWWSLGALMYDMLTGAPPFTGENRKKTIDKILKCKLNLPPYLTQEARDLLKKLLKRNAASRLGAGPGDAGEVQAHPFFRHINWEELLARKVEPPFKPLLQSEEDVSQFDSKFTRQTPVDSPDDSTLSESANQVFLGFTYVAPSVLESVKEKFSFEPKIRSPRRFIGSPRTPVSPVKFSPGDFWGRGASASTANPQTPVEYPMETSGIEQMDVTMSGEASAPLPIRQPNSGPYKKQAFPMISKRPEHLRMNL

Consider `CNC(=O)CCc1cc(-c2ccc(-c3ccc(C(F)(F)F)cc3)cc2)n(-c2ccc(N3CCNCC3)cc2)n1`, for which the outcome in data set [1] was Active. For the same molecule, the Activity is 98% in [2]; “Non-toxic” in data set [4]; 94% in data set [7]; 14.9% in [8]; “Dose-dependent effect” in data set [9]; 142% in [10]. The Activity was 65% in data set [13], 73% in [15], 73% in [17] and “Dose-dependent effect” in [18]. For the same molecule, the outcome in [3], in [11] and in data set [16] was inactive. Besides, the inhibition result in data set [5] was “Active”. Also, the inhibition result in data set [6] and in [14] was “inactive” in each case. The inhibition result in [12] is “Dose-dependent effect”.
